Hits are enriched below; roughly 3.8% of the tested compounds scored in any of these assays.
KCNK9 inh = KCNK9 potassium channel inhibitors, primary screen, HEK293 cells, thallium flux. Potassium channel subfamily K member 9 (Homo sapiens), Q9NPC2. FluxOR thallium flux fluorescence; stronger effect = lower value. B-score at 10 µM. hit rate 1.2% among 310,000. AID 488922, 2010;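 active = ratio B-score over 3 SD below the library mean, with starting fluorescence within 5 SD of its mean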;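 note: negative B-score means less thallium flux so channel inhibition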
KCNQ1 block = inhibitors of human KCNQ1 channel, primary screen, cell-based, thallium flux, high-throughput; AID 2642, 2010; B-score at 10 µM; hit rate 1.3% among 310,000; Potassium voltage-gated channel subfamily KQT member 1 (Homo sapiens), P51787; CHO-K1 KCNQ1, FluxOR thallium flux fluorescence; stronger effect = higher value;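 active = compounds whose thallium flux B-score, printed positive for inhibition, exceeds three library SD while starting fluorescence stays within three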;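 note: channel opened by potassium depolarization with thallium stimulus after 20 min compound exposure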
hERG protect = hERG rescue from dofetilide block, primary screen, cell-based, CHO-hERG, FluxOR thallium flux, dofetilide IC70 | activation (rescue from dofetilide block), less the hit threshold, % at 10 µM | Voltage-gated inwardly rectifying potassium channel KCNH2 (Homo sapiens), Q12809 | hit rate 0.51% among 310,000 | AID 1511, 2009 | dofetilide IC70 present;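 active = activation above the mean of controls blocked by dofetilide plus 5 SD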;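 note: thallium influx through hERG after potassium depolarization seen as dye fluorescence rise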
KCNK3 block = human KCNK3 channel inhibitors, primary screen, CHO cells, FluxOR thallium flux, B-score; Potassium channel subfamily K member 3 (Homo sapiens), O14649; FluxOR fluorescence; stronger effect = lower value; B-score at 10 µM; hit rate 0.84% among 340,000; AID 602410, 2012;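 active = B-score under library mean minus 4 SD, starting fluorescence ratio at most library mean plus 5 SD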;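 note: more negative B-score means stronger inhibition of thallium flux through KCNK3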
KCNQ1 act = potentiators or activators of KCNQ1 channel, primary screen, cell-based, thallium flux, high-throughput; Potassium voltage-gated channel subfamily KQT member 1 (Homo sapiens), P51787; CHO-K1 KCNQ1, thallium flux FluxOR fluorescence; stronger effect = higher value; B-score at 10 µM; hit rate 0.35% among 310,000; AID 2648, 2010;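 active = fluorescence ratio B-score, a plate-corrected score, at least three library SD, with initial intensity B-score within 5 SD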
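Material: CHO-K1 cells stably expressing KCNQ1. Medium: assay buffer for compound exposure, DMSO matched across wells. Reagent: K+/Tl+ depolarizing stimulus. Compound dosing: single-concentration screen. Times: 37 °C overnight plating, 90-min dark dye load, 20-min compound pretreatment. Technique: FluxOR Tl+ flux fluorescence.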
Kir21 inh = inhibitors of mouse Kir2.1 inward-rectifier potassium channel; Inward rectifier potassium channel 2 (Mus musculus), P35561; HEK293-Kir2.1, FluxOR thallium flux fluorescence; stronger effect = lower value; B-score at 10 µM; hit rate 0.85% among 310,000; AID 1672, 2009;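 active = fluorescence ratio B-score at or below minus 3 SD of library scores, with starting-brightness B-score within 2 SD, cut at about -4.2 in these data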;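 note: channel flux triggered by added potassium and thallium sulfate stimulus; B-score of peak minus minimum fluorescence over baseline after thallium stimulus; more negative B-score means stronger Kir2.1 block with less thallium influx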
Target sequence (P35561 whole entry, looked up): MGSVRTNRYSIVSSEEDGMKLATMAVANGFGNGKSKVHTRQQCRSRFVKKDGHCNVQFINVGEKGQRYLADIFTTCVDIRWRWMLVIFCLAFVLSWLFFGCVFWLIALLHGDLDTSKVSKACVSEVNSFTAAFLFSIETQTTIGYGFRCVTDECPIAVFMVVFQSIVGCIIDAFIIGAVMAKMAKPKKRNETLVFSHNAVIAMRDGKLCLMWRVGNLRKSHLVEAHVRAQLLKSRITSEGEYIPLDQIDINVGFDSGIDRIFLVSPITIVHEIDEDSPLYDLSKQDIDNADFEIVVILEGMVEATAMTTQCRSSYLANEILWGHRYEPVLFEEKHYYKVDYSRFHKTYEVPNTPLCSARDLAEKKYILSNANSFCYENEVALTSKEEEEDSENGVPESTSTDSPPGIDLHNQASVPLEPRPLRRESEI
KCNK9 block conf = KCNK9 potassium channel inhibitors, confirmation, HEK293 cells, thallium flux, duplicate; shares compounds with KCNK9 inh; inhibition, % at 10 µM; AID 492992, 2010; FluxOR thallium flux fluorescence; hit rate 43% among 4,900;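 active = thallium signal inhibited by more than 5 SD of the compound-free buffer control wells, on both duplicate plates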
Kir2-1 spec = mouse Kir2.1 channel inhibition, confirmation, selectivity assay for KCNK9 modulator project, cell-based, HEK293, thallium flux; shares compounds with KCNK9 inh; Kir2.1 cells, FluxOR thallium flux fluorescence; inhibition, % at 10 µM; hit rate 4% among 4,900;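 active = thallium signal drop more than 5 SD beyond the mean of the no-compound control wells, seen in both duplicate plates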;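 note: signal is fluorescence rise after thallium addition divided by baseline fluorescence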
KCNK9 uninduced = thallium flux in non-induced HEK293 cells, confirmation, counter-screen for KCNK9 inhibitor project, cell-based, second counter screen, non-induced KCNK9-HEK293; shares compounds with KCNK9 inh; hit rate 40% among 4,900; FluxOR thallium flux; inhibition, % at 10 µM;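 active = thallium signal drop beyond 5 SD of the untreated control mean, on both duplicate plates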
A number is an active result.

Screening CCC1(c2ccc(F)cc2)NC(=O)N(CC(=O)Nc2cccnc2Cl)C1=O (centres undefined) returned KCNK9 inh inactive, KCNQ1 block inactive, hERG protect inactive, KCNK3 block inactive, KCNQ1 act inactive and Kir21 inh inactive.
Screening Cn1nc(-c2ccccc2)c(-c2nc(-c3ccccc3Cl)no2)c1Cl returned KCNK9 inh -10.4, KCNQ1 block inactive, hERG protect inactive, KCNK3 block inactive, KCNQ1 act inactive, Kir21 inh inactive, KCNK9 block conf 41.0%, Kir2-1 spec inactive and KCNK9 uninduced 32.0%.
Screening CCOC(=O)c1ccccc1NC(=O)c1ccc(F)cc1 returned KCNK9 inh inactive, KCNQ1 block inactive, hERG protect inactive, KCNK3 block inactive, KCNQ1 act inactive and Kir21 inh inactive.
CCOC(=O)c1c(N)sc(C(O)(C(F)(F)F)C(F)(F)F)c1-c1ccc(F)cc1 was read as KCNK9 inh -9.27, KCNQ1 block inactive, hERG protect inactive, KCNK3 block -12.2, KCNQ1 act inactive, Kir21 inh inactive, KCNK9 block conf 54.0%, Kir2-1 spec inactive and KCNK9 uninduced 39.0%.
Screening CCN1C(=O)[C@H]2[C@@H](c3ccc(-c4cccc(Cl)c4)c(OC)c3)N[C@@](CC(C)C)(C(=O)OC)[C@H]2C1=O returned KCNK9 inh -9.89, KCNQ1 block inactive, hERG protect inactive, KCNK3 block inactive, KCNQ1 act inactive, Kir21 inh inactive, KCNK9 block conf 43.5%, Kir2-1 spec inactive and KCNK9 uninduced 44.0%.
Screening CCOc1ccccc1C(=O)Nc1ccccc1-c1ccccc1 returned KCNK9 inh -8.83, KCNQ1 block inactive, hERG protect inactive, KCNK3 block inactive, KCNQ1 act inactive, Kir21 inh inactive, KCNK9 block conf 71.5%, Kir2-1 spec 38.0% and KCNK9 uninduced 25.0%.
`C[C@H](NC(=O)c1nc[nH]c1C(=O)N[C@@H](CCCCNC(=O)OC(C)(C)C)C(=O)OC(C)(C)C)c1ccccc1` gave KCNK9 inh -11.2, KCNQ1 block inactive, hERG protect inactive, KCNK3 block inactive, KCNQ1 act inactive, Kir21 inh inactive, KCNK9 block conf inactive, Kir2-1 spec inactive and KCNK9 uninduced 29.0%.
Screening CCOc1ccc2ncc(C(=O)c3ccc(OC)cc3)c(N3CCN(CC)CC3)c2c1 returned KCNK9 inh inactive, KCNQ1 block inactive, hERG protect inactive, KCNK3 block inactive, KCNQ1 act inactive and Kir21 inh inactive.
CC(=O)Nc1nc2n(n1)C(c1ccccc1)C=C(c1ccccc1)N2 (centres undefined) was read as KCNK9 inh inactive, KCNQ1 block inactive, hERG protect inactive, KCNK3 block inactive, KCNQ1 act inactive and Kir21 inh inactive.
Screening CC(=O)N1c2ccccc2Sc2ccccc21 returned KCNK9 inh inactive, KCNQ1 block inactive, hERG protect inactive, KCNK3 block inactive, KCNQ1 act inactive and Kir21 inh inactive.
Screening Cc1ccc(S(=O)(=O)N2CCN(C(=O)C3CCN(c4ncnc5sc(C)c(C)c45)CC3)CC2)c(C)c1 returned KCNK3 block inactive.

Compound activity as filed in PubChem.
